Experimental data taken from ChEMBL document CHEMBL4390663, “Cationic biaryl 1,2,3-triazolyl peptidomimetic amphiphiles: synthesis, antibacterial evaluation and preliminary mechanism of action studies” (Eur J Med Chem, 2019).

What was measured:
Enterococcus faecalis [1] = assay: Antibacterial activity against Enterococcus faecalis ATCC 29212 incubated for 24 hrs by CLSI method; assay type: functional; conditions: ATCC 29212, 24 h
Clostridioides difficile [2] = assay: Antibacterial activity against Clostridium difficile NSW132 RT027 incubated for 48 hrs by CLSI method; assay type: functional; conditions: NSW132 RT027, 48 h
Method in brief: (§1)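 Broth microdilution per CLSI anaerobe method in pre-reduced (2-4 h) Brucella broth with haemin and vitamin K, 35 °C anaerobically for 48 h. Compounds from 5 mg/mL DMSO stocks, twofold dilutions in water mixed with double-strength broth; final 0.25–128 μg/mL. […] Triplicate; modal MIC read visually as lowest concentration inhibiting growth.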

Streptococcus pneumoniae [3] = assay: Antibacterial activity against Streptococcus pneumoniae ATCC 49619 incubated for 24 hrs by CLSI method; assay type: functional; conditions: ATCC 49619, 24 h
Method in brief: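 CLSI broth microdilution in MHB with 2.5% lysed horse blood, 5% CO2, 35 °C, 24 h. Compounds from 5 mg/mL DMSO stocks diluted in water plus double-strength broth; final 0.25–128 μg/mL. […] Triplicate; modal MIC read visually as lowest growth-inhibiting concentration.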

Enterococcus faecalis [4] = assay: Antimicrobial activity against vancomycin-resistant Enterococcus faecalis clinical isolate incubated for 18 hrs by CLSI method; assay type: functional
Staphylococcus aureus [5] = assay: Antimicrobial activity against methicillin-resistant Staphylococcus aureus clinical isolate with reduced daptomycin susceptibility incubated for 18 hrs by CLSI method; assay type: functional
Clostridioides difficile [6] = assay: Antibacterial activity against Clostridium difficile ATCC 700057 incubated for 48 hrs by CLSI method; assay type: functional; conditions: ATCC 700057, 48 h; method in brief: as §1
Staphylococcus aureus [7] = assay: Antimicrobial activity against methicillin-resistant Staphylococcus aureus ATCC 43300 incubated for 18 hrs by CLSI method; assay type: functional; conditions: ATCC 43300, 18 h
Staphylococcus aureus [8] = assay: Antimicrobial activity against vancomycin resistant Staphylococcus aureus NARSA VRS10 incubated for 18 hrs by CLSI method; assay type: functional; conditions: NARSA VRS10, 18 h
Staphylococcus aureus [9] = assay: Antimicrobial activity against glycopeptide intermediate susceptible Staphylococcus aureus NRS17 incubated for 18 hrs by CLSI method; assay type: functional; conditions: NRS17, 18 h
Staphylococcus aureus [10] = assay: Antimicrobial activity against Staphylococcus aureus ATCC 29213 incubated for 24 hrs by CLSI method; assay type: functional; conditions: ATCC 29213, 24 h
Method in brief: (§2)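 Broth microdilution per CLSI aerobic guidance in Mueller Hinton broth, ambient air, 35 °C for 24 h. DMSO stocks were diluted in water, then serially diluted with double-strength broth inoculum added, for final 0.25–128 μg/mL. […] MIC was read visually as the lowest concentration inhibiting growth; the modal value of triplicates was recorded.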

Streptococcus pneumoniae [11] = assay: Antibacterial activity against MDR Streptococcus pneumoniae ATCC 700677 incubated for 18 hrs by CLSI method; assay type: functional; conditions: ATCC 700677, 18 h
Staphylococcus aureus [12] = assay: Antimicrobial activity against methicillin-resistant Staphylococcus aureus clinical isolate incubated for 18 hrs by CLSI method; assay type: functional
Staphylococcus aureus [13] = assay: Antimicrobial activity against glycopeptide intermediate susceptible/methicillin-resistant Staphylococcus aureus NRS1 incubated for 18 hrs by CLSI method; assay type: functional; conditions: NRS1, 18 h
Staphylococcus aureus [14] = assay: Antibacterial activity against methicillin-resistant Staphylococcus aureus NCTC 10442 incubated for 24 hrs by CLSI method; assay type: functional; conditions: NCTC 10442, 24 h; method in brief: as §2
Escherichia coli [15] = assay: Induction of cytoplasmic membrane depolarization in Escherichia coli NCTC 10418 at 64 ug/ml incubated for 30 mins by diSC35 staining based fluorescence assay relative to control; assay type: functional
Method in brief: (§3)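 Mid-log cells (1.5 McFarland) loaded with 4 µM diSC3(5) in the dark at room temperature: S. aureus in PBS 30 min; E. coli in 5 mM HEPES/20 mM glucose pH 7.2 for 60 min, then 100 mM KCl and 0.5 mM EDTA. Baseline fluorescence (ex 620/em 670 nm) ~8 min, then compound added (final 32 µg/mL S. aureus, 64 µg/mL E. coli), tracked ~30 min.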

Escherichia coli [16] = assay: Antibacterial activity against Escherichia coli ATCC 25922 incubated for 18 hrs by CLSI method; assay type: functional; conditions: ATCC 25922, 18 h
Method in brief: (§4)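 Screen run by CO-ADD: mid-log cultures in cation-adjusted MHB, 5 × 10^5 CFU/mL, compounds at up to 32 μg/mL in 1:2 serial dilutions (8 steps), final DMSO ≤0.5%, duplicate. 37 °C for 18 h without shaking; OD600 read against media-only and untreated-bacteria references. MIC = lowest concentration giving ≥80% inhibition; colistin standard.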

Pseudomonas aeruginosa = assay: Antimicrobial activity against Pseudomonas aeruginosa ATCC 27853 incubated for 18 hrs by CLSI method; assay type: functional; conditions: ATCC 27853, 18 h; method in brief: as §4
Escherichia coli [17] = assay: Induction of plasma membrane permeabilization in Escherichia coli NCTC 10418 at 32 ug/ml measured for 30 mins by propidium iodide staining based fluorescence assay relative to control; assay type: functional
Method in brief: (§5)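 Mid-log cells (1.5 McFarland) with 4 µM propidium iodide, dark, room temperature: S. aureus in PBS 30 min; E. coli in 5 mM HEPES/20 mM glucose pH 7.2 for 60 min, then 100 mM KCl and 0.5 mM EDTA. Fluorescence (ex 544/em 615 nm) read ~8 min baseline, then ~30 min after compound at 32 µg/mL final.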

[18] = Cytotoxicity against human HEK293 cells assessed as reduction in cell growth incubated for 20 hrs by resazurin dye-based fluorometric assay
Method in brief: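 HEK293 cells, 5000 per well in DMEM + 10% FBS, exposed to compounds (top 32 μg/mL, 1:2 serial dilution ×8, ≤0.5% DMSO, duplicate) for 20 h at 37 °C, 5% CO2. Resazurin added (2.3 μg/mL final), 3 h further; fluorescence ex 560/em 590 nm. CC50 from sigmoidal dose-response fit against log concentration; tamoxifen standard.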

[19] = Haemolytic activity in sheep erythrocytes at 50 ug/ml incubated for 2 hrs under shaking condition relative to control; assay type: ADME, cell-based, Ovis aries, Erythrocyte; conditions: read-out: Activity
Method in brief: (§6)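 Compounds in PBS mixed with washed sheep erythrocytes (2% final) at 5 or 50 μg/mL, rocked 2 h at 37 °C, centrifuged; supernatant absorbance at 540 nm. PBS-only value subtracted, then expressed relative to water lysis (100%). Triplicate, means reported.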

Acinetobacter baumannii [20] = assay: Antimicrobial activity against Acinetobacter baumannii ATCC 19606 incubated for 18 hrs by CLSI method; assay type: functional; conditions: ATCC 19606 = CIP 70.34 = JCM 6841, 18 h; method in brief: as §4
Staphylococcus aureus [21] = assay: Induction of plasma membrane permeabilization in Staphylococcus aureus ATCC 29213 at 32 ug/ml measured for 30 mins by propidium iodide staining based fluorescence assay relative to control; assay type: functional; method in brief: as §5
Staphylococcus aureus [22] = assay: Antimicrobial activity against Staphylococcus aureus ATCC 43300 incubated for 18 hrs by CLSI method; assay type: functional; conditions: ATCC 43300, 18 h
[23] = Haemolytic activity in sheep erythrocytes at 5 ug/ml incubated for 2 hrs under shaking condition relative to control; assay type: ADME, cell-based, Ovis aries, Erythrocyte; conditions: read-out: Activity; method in brief: as §6
Staphylococcus aureus [24] = assay: Induction of cytoplasmic membrane depolarization in Staphylococcus aureus ATCC 29213 at 32 ug/ml incubated for 30 mins by diSC35 staining based fluorescence assay relative to control; assay type: functional; method in brief: as §3
Klebsiella pneumoniae = assay: Antibacterial activity against Klebsiella pneumoniae 700603 incubated for 18 hrs by CLSI method; assay type: functional; conditions: Klebsiella pneumoniae, 700603, 18 h; method in brief: as §4
Acinetobacter baumannii [25] = assay: Antimicrobial activity against Acinetobacter baumannii incubated for 24 hrs by broth microdilution method; assay type: functional
Staphylococcus aureus [26] = assay: Antimicrobial activity against methicillin-resistant Staphylococcus aureus incubated for 24 hrs by broth microdilution method; assay type: functional; method in brief: as §2
Enterococcus faecalis [27] = assay: Antimicrobial activity against vancomycin-resistant Enterococcus faecalis incubated for 24 hrs by broth microdilution method; assay type: functional
Clostridioides difficile [28] = assay: Antimicrobial activity against Clostridium difficile incubated for 24 hrs by broth microdilution method; assay type: functional

| Compound | MIC (Enterococcus faecalis [1]) | MIC (Clostridioides difficile [2]) | MIC (Streptococcus pneumoniae [3]) | MIC (Enterococcus faecalis [4]) | MIC (Staphylococcus aureus [5]) | MIC (Clostridioides difficile [6]) | MIC (Staphylococcus aureus [7]) | MIC (Staphylococcus aureus [8]) | MIC (Staphylococcus aureus [9]) | MIC (Staphylococcus aureus [10]) | MIC (Streptococcus pneumoniae [11]) | MIC (Staphylococcus aureus [12]) | MIC (Staphylococcus aureus [13]) | MIC (Staphylococcus aureus [14]) | MIC (Escherichia coli [16]) | MIC (Pseudomonas aeruginosa) | CC50 at 20 h [18] | hemolysis at 2 h, 50 ug/ml [19] | MIC (Acinetobacter baumannii [20]) | MIC (Staphylococcus aureus [22]) | further results |
| --- | --- | --- | --- | --- | --- | --- | --- | --- | --- | --- | --- | --- | --- | --- | --- | --- | --- | --- | --- | --- | --- |
| CC(C)CCOc1ccc2ccccc2c1-c1c(OCc2cn(C[C@@H](CCCCN)NC(=O)[C@@H](CCCNC(=N)N)NC(=O)Cc3ccc4c(c3)OCO4)nn2)ccc2ccccc12.Cl.Cl | 4 µg/mL | 32 µg/mL | 4 µg/mL | 2 µg/mL | 4 µg/mL | 8 µg/mL | 2 µg/mL | 4 µg/mL | 4 µg/mL | 4 µg/mL | 2 µg/mL | 4 µg/mL | 2 to 4 µg/mL | 4 µg/mL | – | – | – | – | – | – | – |
| CC(C)CCOc1ccccc1-c1ccccc1OCc1cn(C[C@@H](CCCCN)NC(=O)[C@@H](CCCNC(=N)N)n2cc(CC3CCCCC3)nn2)nn1.Cl.Cl | 4 µg/mL | 4 µg/mL | 4 µg/mL | – | – | 4 µg/mL | – | – | – | 4 µg/mL | – | – | – | 4 µg/mL | 4 µg/mL | 16 µg/mL | > 32 µg/mL | 42.4% | 8 µg/mL | 2 µg/mL | Activity (Escherichia coli [15]): 460 - 900%; Activity (Escherichia coli [17]): 25 - 40%; Activity (Staphylococcus aureus [21]): 600%; hemolysis at 2 h, 5 ug/ml [23]: 1.5%; Activity (Staphylococcus aureus [24]): 120 - 180%; MIC (Klebsiella pneumoniae): 16 µg/mL |
| CC(C)CCOc1ccc2ccccc2c1-c1c(OCC(=O)N[C@H](CCCCN)C(=O)N[C@H](CCCNC(=N)N)Cn2cc(CC3CCCCC3)nn2)ccc2ccccc12.Cl.Cl | – | – | – | – | – | – | – | – | – | – | – | – | – | – | – | – | – | 78% | – | – | MIC (Acinetobacter baumannii [25]): 4 µg/mL; MIC (Staphylococcus aureus [26]): 2 µg/mL; MIC (Enterococcus faecalis [27]): 4 µg/mL; MIC (Clostridioides difficile [28]): 4 µg/mL |
| CC(C)CCOc1ccc2ccccc2c1-c1c(OCc2cn(C[C@@H](CCCCN)NC(=O)CCc3ccccc3)nn2)ccc2ccccc12.Cl | 8 µg/mL | 32 µg/mL | 16 µg/mL | 4 µg/mL | 8 µg/mL | 32 µg/mL | 2 to 4 µg/mL | 8 µg/mL | 8 µg/mL | 4 µg/mL | 8 µg/mL | 16 µg/mL | 8 to 16 µg/mL | 8 µg/mL | > 32 µg/mL | > 32 µg/mL | 3.5 µg/mL | – | > 32 µg/mL | 4 µg/mL | MIC (Klebsiella pneumoniae): > 32 µg/mL |
